Experimental data from PubChem BioAssay AID588744 (Vanderbilt Specialized Chemistry Center, 2011).
The source made the active and inactive calls.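 How the source made its calls: active means compounds whose response rose with dose, given a half-maximal potency and peak effect versus acetylcholine; inactive means the rest.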

Molecular target: Muscarinic acetylcholine receptor M1 (Homo sapiens) (UniProt P11229)
Experiment: potentiation of ACh at human M1 – CHO cells, calcium fluorescence, counter-screen for M4 PAM project, dose response (AID 588744)
Settings: CHO hM1 calcium mobilization, Fluo-4 fluorescence
How it was run: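 Test system – hM1-expressing CHO cells with Fluo-4 · Benchmarks – 1 mM acetylcholine maximum · Also added – acetylcholine at EC20, then acetylcholine at EC80 · Schedule – 144 s compound preincubation, EC80 ACh 86 s after EC20, 37 °C · Evaluation – % of 1 mM ACh maximum and EC50 · Detection – Fluo-4 calcium fluorescence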

Sequence of Muscarinic acetylcholine receptor M1 (Homo sapiens) (P11229 whole entry, looked up): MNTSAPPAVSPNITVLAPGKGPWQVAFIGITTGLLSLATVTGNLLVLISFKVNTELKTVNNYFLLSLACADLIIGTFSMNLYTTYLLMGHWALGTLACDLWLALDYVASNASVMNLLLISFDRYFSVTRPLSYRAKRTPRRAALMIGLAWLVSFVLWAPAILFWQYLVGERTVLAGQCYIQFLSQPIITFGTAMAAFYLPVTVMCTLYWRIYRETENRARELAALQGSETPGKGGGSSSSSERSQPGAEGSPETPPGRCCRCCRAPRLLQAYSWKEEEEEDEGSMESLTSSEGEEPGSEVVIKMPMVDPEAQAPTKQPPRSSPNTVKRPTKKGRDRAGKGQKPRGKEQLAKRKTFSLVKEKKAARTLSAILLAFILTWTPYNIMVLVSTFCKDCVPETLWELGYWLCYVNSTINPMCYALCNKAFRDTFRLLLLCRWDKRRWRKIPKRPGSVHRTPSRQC

Cc1nc2sc(C(=O)NCc3ccncc3)c(N)c2c(C)c1Cl
% ACh max response (at 45.3 µM (top of the series)): inactive

Cc1nc2sc(C(=O)NC3CC3)c(N)c2c(C)c1Cl
EC50: 0.969 µM

Cc1nc2sc(C(=O)NCc3cccnc3)c(N)c2c(C)c1Cl
% ACh max response (at 45.3 µM (top of the series)): inactive

Cc1nc2sc(C(=O)NCc3ccc4c(c3)OCO4)c(N)c2c(C)c1Cl
% ACh max response (at 36.8 µM (top of the series)): inactive

Cc1nc2sc(C(=O)NCc3cccc(F)c3F)c(N)c2c(C)c1Cl
% ACh max response (at 30 µM (top of the series)): inactive

Cc1nc2sc(C(=O)NCc3nccs3)c(N)c2c(C)c1Cl
% ACh max response (at 30 µM (top of the series)): inactive

Cc1nc2sc(C(=O)NCCc3ccncc3)c(N)c2c(C)c1Cl
% ACh max response (at 30 µM (top of the series)): inactive

Cc1nc2sc(C(=O)NCc3ccccc3)c(N)c2c(C)c1Cl
% ACh max response (at 37.4 µM (top of the series)): inactive

Cc1nc2sc(C(=O)NCc3ccncn3)c(N)c2c(C)c1Cl
% ACh max response (at 30 µM (top of the series)): inactive
